# Experimental data: publication PMC10521327 (Journal of the American Chemical Society, 2023)
# Read-outs that look alike come from different tables or passages of the source.
# Key:
# A2780 (Ovary) = assay: Resazurin antiproliferative assay, 72 h; format: cell-based; details: read-out: IC50 A2780 (Ovary)
# Summary of the method: (§1)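 Cells were incubated with test compound for 72 h. Viability was read by the fluorescence-based resazurin assay (reduction to resorufin), chosen because formazan absorbance (400–800 nm) interferes with colorimetric probes. IC50 values were derived for each line. The panel was cancer lines plus MRC-5 normal lung fibroblasts.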
# MDA-MB-231 (Breast) = assay: Resazurin antiproliferative assay, 72 h; format: cell-based; details: read-out: IC50 MDA-MB-231 (Breast)
# Summary of the method: as §1
# Caco-2 (Colon) = assay: Resazurin antiproliferative assay, 72 h; format: cell-based; details: read-out: IC50 Caco-2 (Colon)
# Summary of the method: as §1
# A549 (Lung) = assay: Resazurin antiproliferative assay, 72 h; format: cell-based; details: read-out: IC50 A549 (Lung)
# Summary of the method: as §1
# MRC-5 (Normal lung) = assay: Resazurin antiproliferative assay, 72 h; format: cell-based; details: read-out: IC50 MRC-5 (Normal lung), mean ± SDM, n=3
# Summary of the method: as §1
# [1] = tested on: tested cancer cell lines (A2780, MDA-MB-231, Caco-2, A549); assay: Resazurin antiproliferative assay, summary over the cancer cell panel; format: cell-based; details: 72 h, read-out: IC50 range in the tested cancer cell lines
# Summary of the method: as §1
# [2] = In vitro calcein competition for Fe; details: 50 mM HEPES buffer pH 7.4 and MeOH 3:1 v/v
# Summary of the method: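 Cell-free competition: calcein was quenched with Fe(II) (1.0 equiv) in 50 mM HEPES pH 7.4/MeOH (3:1 v/v). Test compound was then added, and recovery of calcein fluorescence was taken as displacement of iron from the probe.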
# [3] = tested on: A2780 ovarian cancer cells; assay: Cell cycle distribution by flow cytometry; format: cell-based; details: A2780, 40 μM, 24 h
# Summary of the method: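 A2780 cells were treated with test compound at 40 μM for 24 h, then analysed by flow cytometry for cell-cycle phase distribution. Triplicate experiments; mean ± standard deviation; t-tests against DMSO vehicle only.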
# [4] = tested on: A2780 ovarian cancer cells; assay: Apoptotic cell death by flow cytometry; format: cell-based; details: A2780, 40 μM, 48 h
# Summary of the method: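 A2780 ovarian cancer cells were exposed to test compound (40 μM) for 48 h. Flow cytometry then scored the fractions of cells in early and late apoptosis. Runs were in triplicate, reported as mean ± standard deviation, with t-tests against DMSO vehicle.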
# [5] = tested on: A2780 ovarian cancer cells; assay: Intracellular calcein assay; format: cell-based; details: A2780, 40 μM, 24 h
# Summary of the method: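 Calcein-AM delivered calcein to the cytosol, where it is partly quenched by labile iron. Cells were incubated with test compound (40 μM), and the rise in calcein fluorescence was measured against DMSO vehicle. A2780 cells were sampled after 1, 3 and 24 h. Triplicate; mean ± standard deviation; t-tests.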
# [6] = tested on: MRC-5 normal lung fibroblasts; assay: Intracellular calcein assay; format: cell-based; details: MRC-5, 40 μM, 24 h
# [7] = tested on: transferrin receptor 1 (TfR1); assay: Western blot of TfR1 expression in A2780 cells; format: cell-based; details: A2780, 40 μM, 24 h
# Summary of the method: (§2)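 Cells were treated with test compound for 24 h; A2780 cells were treated at 40 μM. Lysates were analysed by Western blot for TfR1 and ferritin heavy chain, with β-actin as loading control. n=4; t-tests against DMSO vehicle. Ferric ammonium citrate supplementation served as an iron-replete comparison in A2780.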
# [8] = tested on: ferritin heavy chain (ferritin H); assay: Western blot of ferritin H expression in A2780 cells; format: cell-based; details: A2780, 40 μM, 24 h
# Summary of the method: as §2
# [9] = tested on: transferrin receptor 1 (TfR1); assay: Western blot of TfR1 expression in MRC-5 cells; format: cell-based; details: MRC-5, 24 h
# Summary of the method: as §2
# [10] = tested on: ferritin heavy chain (ferritin H); assay: Western blot of ferritin H expression in MRC-5 cells; format: cell-based; details: MRC-5, 24 h
# Summary of the method: as §2
# A2780 cells = format: cell-based; details: A2780, 40 μM, 48 h, FAC (50 μM) or holo-Tf (50 μM)
# [11] = Distribution coefficient by shake-flask method; format: physicochemical; details: octanol and PBS (pH 7.4), HPLC
# [12] = Stability / reduction kinetics in fetal bovine serum by HPLC; format: in vitro ADME
# [13] = resazurin assay, 72 h, mean ± SDM, n=3
compound,measurement,setting,value
"O=C(O)c1ccc(-n2nc(-c3ccccc3O)nc2-c2ccccc2O)cc1 [DFX, deferasirox]",IC50,"A2780 (Ovary); Homo sapiens, A2780, 72 h",15 ± 1 µM
same,IC50,"MDA-MB-231 (Breast); Homo sapiens, MDA-MB-231, 72 h",17 ± 1 µM
same,IC50,"Caco-2 (Colon); Homo sapiens, Caco-2, 72 h",67 ± 2 µM
same,IC50,"A549 (Lung); Homo sapiens, A549, 72 h",21 ± 3 µM
same,IC50,MRC-5 (Normal lung),220 ± 20 µM
same,IC50,[1],15 to 67 µM
same,Restoration of calcein fluorescence (displacement of Fe(II) from calcein),[2],fully restore its initial fluorescence
same,Effect on cell cycle distribution,[3],S-phase arrest
same,Cells in late apoptosis,[4],42%
same,Increase of calcein fluorescence,[5],~ 54%
same,Increase of calcein fluorescence,[6],~ 34%
same,TfR1 expression level,[7],increase of TfR1 expression
same,Ferritin H expression level,[8],degradation of ferritin
same,TfR1 expression level,[9],"maintained similar effects, albeit less pronounced"
same,Ferritin H expression level,[10],"maintained similar effects, albeit less pronounced"
same,Effect of iron supplementation on cytotoxicity,A2780 cells,could be rescued by iron supplementation
Cc1nc(-[n+]2nc(-c3ccccc3)nn2-c2ccccc2)sc1C.[Br-] [MTT],Log Do/pH7.4,[11],0.1
same,Half-life t1/2 in serum,[12],> 24 h
same,"Stability (serum, 24 h), remaining",[12]; 24 h,58%
same,IC50,A2780 (Ovary); [13],45 ± 9 µM
same,IC50,MDA-MB-231 (Breast); [13],48 ± 7 µM
same,IC50,Caco-2 (Colon); [13],92 ± 7 µM
same,IC50,A549 (Lung); [13],44 ± 9 µM
same,IC50,MRC-5 (Normal lung),32 ± 5 µM
O=C(O)CC(O)(CC(=O)O)C(=O)O [citric acid],Restoration of calcein fluorescence (displacement of Fe(II) from calcein),[2],fail to displace calcein-bound iron(II)
ferric ammonium citrate [FAC],TfR1 expression level,[7],decrease of TfR1
same,Ferritin H expression level,[8],increase of ferritin H levels
same,TfR1 expression level,[9],"maintained similar effects, albeit less pronounced"
same,Ferritin H expression level,[10],"maintained similar effects, albeit less pronounced"
